{"source": "paper PMC2912410", "about": "(Bioconjugate chemistry, 2010)", "key": {"P2Y1 receptor": {"biological_target": "P2Y1 receptor", "conditions": "competitive antagonist of the P2Y1 receptor; cited from earlier work"}, "human platelets": {"tested_on": "human platelets", "assay": "ADP-induced aggregation of human washed platelets", "format": "cell-based", "conditions": "1 μM, ADP 5 μM", "in_short": "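Washed human platelets: donor blood spun 175×g, 15 min, 37 °C; platelet-rich plasma spun 1570×g, 15 min; pellet washed twice in Tyrode's (pH 7.3, 0.35% human serum albumin); resuspended 3×10^5/μL with 0.02 U/mL apyrase, kept at 37 °C. Extent measured as maximum curve height above baseline.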"}, "hP2Y1 receptor": {"biological_target": "hP2Y1 receptor (Homo sapiens, UniProt P47900)", "sequence (P47900 whole entry)": "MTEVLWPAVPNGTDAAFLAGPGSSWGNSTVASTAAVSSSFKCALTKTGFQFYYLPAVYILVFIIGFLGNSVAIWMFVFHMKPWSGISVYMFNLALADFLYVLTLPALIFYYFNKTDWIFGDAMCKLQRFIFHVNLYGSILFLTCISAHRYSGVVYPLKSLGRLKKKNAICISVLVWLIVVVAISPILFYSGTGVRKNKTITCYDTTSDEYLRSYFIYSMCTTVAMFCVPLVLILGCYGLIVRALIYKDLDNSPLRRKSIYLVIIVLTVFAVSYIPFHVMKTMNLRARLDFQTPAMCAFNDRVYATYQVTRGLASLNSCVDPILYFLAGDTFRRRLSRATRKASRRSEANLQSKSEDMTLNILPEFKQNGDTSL", "assay": "[125I]MRS2500 radioligand binding at hP2Y1 receptor in Sf9 insect cell membranes", "conditions": "for binding to the P2Y1 receptor (in words): [125I]MRS2500 binding; for fold weaker in binding than shortest homologue 20: comparison of Ki values"}}, "note": "“Also recorded” adds a separate entry of the source."}
{"molecule": "CNc1ncnc2c1ncn2[C@H]1C[C@H](OP(=O)(O)O)[C@@H](COP(=O)(O)O)O1", "note": "[Compound 1, N^6-methyl-2′-deoxyadenosine-3′,5′-bisphosphate]", "values": [{"measurement": "Kb", "setting": "P2Y1 receptor", "value": 102, "unit": "nM"}]}
{"molecule": "CNc1nc(I)nc2c1ncn2[C@H]1C[C@H](OP(=O)(O)O)[C@]2(COP(=O)(O)O)C[C@H]12", "note": "[Compound 2, (1′R,2′S,4′S,5′S)-4-(2-iodo-6-methylamino-purin-9-yl)-1-[(phosphato)-methyl]-2-(phosphato)-bicyclo[3.1.0]hexane]", "values": [{"measurement": "inhibition of platelet aggregation (in words)", "setting": "human platelets", "value": "completely inhibited aggregation"}]}
{"molecule": "CNc1nc(C#CCCCC(=O)NCCNC(=O)CCCCCNC(=O)CCCCC2SCC3NC(=O)NC32)nc2c1ncn2[C@H]1C[C@H](OP(=O)(O)O)[C@]2(COP(=O)(O)O)C[C@H]12", "note": "(stereo partly drawn) [Compound 18, (1'R,2'S,4'S,5'S)-4-{2-[6-(6-Oxo-6-(2-(6-(5-(2-oxohexahydro-1H-thieno[3,4-d]imidazol-4-yl)pentanamido)hexanamido)ethylamino)hex-1-ynyl)]-6-methylaminopurin-9-yl}-1-[(phosphato)-methyl]-2-(phosphato)-bicyclo[3.1.0]hexane]", "values": [{"measurement": "binding to the P2Y1 receptor (in words)", "setting": "hP2Y1 receptor", "value": "more potent in binding than the shorter analogue 17"}]}
{"molecule": "CNc1nc(C#CCCCCc2cn(CCNC(C)=O)nn2)nc2c1ncn2[C@H]1C[C@H](OP(=O)(O)O)[C@]2(COP(=O)(O)O)C[C@H]12", "note": "[Compound 22, (1'R,2'S,4'S,5'S)-4-{2-[(6-(2-Acetamidoethyl)-1H-1,2,3-triazol-4-yl)-hex-1-yn-1-yl]-6-methylaminopurin-9-yl}-1-[(phosphato)-methyl]-2-(phosphato)-bicyclo[3.1.0]hexane]", "values": [{"measurement": "fold weaker in binding than shortest homologue 20", "setting": "hP2Y1 receptor", "value": "20 – 30 fold"}]}
{"molecule": "CNc1nc(C#CCCCCCc2cn(CCNC(C)=O)nn2)nc2c1ncn2[C@H]1C[C@H](OP(=O)(O)O)[C@]2(COP(=O)(O)O)C[C@H]12", "note": "[Compound 23, (1'R,2'S,4'S,5'S)-4-{2-[(7-(2-Acetamidoethyl)-1H-1,2,3-triazol-4-yl)-hept-1-yn-1-yl]-6-methylaminopurin-9-yl}-1-[(phosphato)-methyl]-2-(phosphato)-bicyclo[3.1.0]hexane]", "values": [{"measurement": "fold weaker in binding than shortest homologue 20", "setting": "hP2Y1 receptor", "value": "20 – 30 fold"}]}
{"molecule": "(1'R,2'S,4'S,5'S)-4-{2-[(6-(6-(4-(Fluorosulfonyl)phenethylamino)-6-oxohex-1-ynyl)]-6-methylaminopurin-9-yl}-1-[(phosphato)-methyl]-2-(phosphato)-bicyclo[3.1.0]hexane [Compound 19]", "values": [{"measurement": "binding to the P2Y1 receptor (in words)", "setting": "hP2Y1 receptor", "value": "not appreciably potent; also recorded: weak in binding"}]}
{"molecule": "(1'R,2'S,4'S,5'S)-4-{2-[(6-(6-Oxo-6-(2-(5-(2-oxohexahydro-1H-thieno[3,4-d]imidazol-4-yl)pentanamido)ethylamino)hex-1-ynyl)-1-propynyl]-6-methylaminopurin-9-yl}-1-[(phosphato)-methyl]-2-(phosphato)-bicyclo[3.1.0]hexane [Compound 17]", "values": [{"measurement": "binding to the P2Y1 receptor (in words)", "setting": "hP2Y1 receptor", "value": "weak in binding"}]}
